# Reference: ChEMBL document CHEMBL3751813, “Nonpeptidic Amphiphilic Xanthone Derivatives: Structure-Activity Relationship and Membrane-Targeting Properties” (J Med Chem, 2016)
# Tests used:
# Staphylococcus aureus [1] = experiment: Antibacterial activity against clinical isolates of Staphylococcus aureus DM4001R after 24 hrs by […]; type: functional
# Staphylococcus aureus [2] = experiment: Antibacterial activity against clinical isolates of methicillin-resistant Staphylococcus aureus DM9808R after 24 hrs by […]; type: functional
# Staphylococcus aureus [3] = experiment: Antibacterial activity against clinical isolates of methicillin-resistant Staphylococcus aureus DM21455 after 24 hrs by […]; type: functional; settings: DM21455, 24 h
# Bacillus cereus = experiment: Antibacterial activity against clinical isolates of Bacillus cereus ATCC 11778 after 24 hrs by […]; type: functional; settings: ATCC 11778, 24 h
# [4] = Hemolytic activity against New Zealand white rabbit RBC after 1 hr by microplate reader analysis; type: ADME, cell-based, Oryctolagus cuniculus, Erythrocyte; settings: rabbit red blood cells
# Method in brief: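 Rabbit RBCs spun from serum at 3,000 rpm for 10 min and washed twice in PBS. Mixed with compound in DMF at 4% v/v RBCs, 1 h at 37 °C. After centrifugation, hemoglobin in the supernatant read at 576 nm. 2% Triton X-100 was the positive control and 1% DMF the negative control.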
# [5] = Selectivity index, ratio of HC50 for hemolytic activity against New Zealand white rabbit RBC to MIC for clinical isolates of Staphylococcus aureus DM4001
# [6] = Membrane permeabilization activity assessed as release of calcein from DOPE/DOPG liposomes at lipid:compound ratio of 8 incubated for 30 mins by fluorescence assay; type: ADME; settings: 0.5 h
# Method in brief: (§1)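 Freeze-thawed, extruded, then gel-filtered. Final lipid 50 µM with compound added from DMF (<0.2%). Fluorescence at ex 490/em 520 nm over 30 min; 0.1% Triton X-100 defined 100% lysis.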
# [7] = Membrane permeabilization activity assessed as release of calcein from DOPE/DOPG liposomes at lipid:compound ratio of 16 incubated for 30 mins by fluorescence assay; type: ADME; settings: 0.5 h; method in brief: as §1
# Staphylococcus aureus [8] = experiment: Induction of membrane permeabilization in clinical isolates of Staphylococcus aureus DM4001 at MIC by SYTOX green uptake assay; type: functional
# Method in brief: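 Exponential-phase cells washed twice in 20 mM PBS pH 7 and adjusted to OD620 0.09. Given 3 µM SYTOX Green and kept in the dark until fluorescence was stable, then compound added. Fluorescence followed in a stirred cuvette at ex 504/em 523 nm. Melittin 10 µg/mL was the positive control. Run at least twice; one run reported.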
# Staphylococcus aureus [9] = experiment: Induction of membrane permeabilization in clinical isolates of Staphylococcus aureus DM4001 assessed as ATP leakage at MIC incubated for 10 mins by firefly luciferase based luminometry analysis; type: functional
# Method in brief: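 Exponential-phase cells washed twice in 20 mM PBS pH 7 and set to OD620 0.3. Exposed 10 min at 37 °C, then spun at 4000 rpm for 5 min. Supernatant mixed with luciferase reagent (1 mM DTT, 0.5 mM D-luciferin, 1.25 µg/mL firefly luciferase). Luminescence read over 30 cycles.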
# Staphylococcus aureus [10] = experiment: Bactericidal activity against clinical isolates of Staphylococcus aureus DM4001 assessed as log reduction in viability at 4 times MIC measured over 30 mins by time kill kinetic study; type: functional
# Method in brief: (§2)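 Cells from colonies on an 18–22 h TSA plate, suspended in 0.31 mM phosphate buffer pH 7.2 at 10^5–10^6 CFU/mL. Dosed at 1×, 2× and 4× MIC at 35 °C. Aliquots taken at 10 min, 30 min, 1 h, 2 h and 5 h, diluted ten-fold serially, spread on MHA and counted after 48–72 h at 35 °C. Detection limit 100 CFU/mL. Bactericidal means a 3-log drop versus untreated control.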
# Staphylococcus aureus [11] = experiment: Bactericidal activity against clinical isolates of Staphylococcus aureus DM4001 assessed as log reduction in viability at 2 times MIC measured over 300 mins by time kill kinetic study; type: functional
# Method in brief: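 Colonies from 18–22 h TSA plates suspended in 0.31 mM phosphate buffer pH 7.2 at 10^5–10^6 CFU/mL. Treated at 1×, 2× and 4× MIC at 35 °C, sampled at 10 min, 30 min, 1 h, 2 h and 5 h. Ten-fold dilutions spread on MHA, 35 °C for 48–72 h, colonies counted. Detection limit 100 CFU/mL; bactericidal means 3-log drop versus untreated.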
# [12] = Cytotoxicity in human corneal fibroblasts assessed as cell viability at 0.5 times MIC incubated for 4 hrs by luminescent cell viability assay relative to control; design: species or system Corneal fibroblast; settings: read-out: Activity
# Method in brief: (§3)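 Cells plated at 10,000 per well and exposed 4 h in 100 µL. Plate equilibrated to 22 °C for 30 min, then read with CellTiter-Glo luminescence. 1% Triton X-100 set minimal viability and 0.5% DMF served as negative control. Viability computed relative to these controls.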
# [13] = Cytotoxicity in human corneal fibroblasts assessed as cell viability at MIC incubated for 4 hrs by luminescent cell viability assay relative to control; design: species or system Corneal fibroblast; settings: read-out: Activity; method in brief: as §3
# [14] = Cytotoxicity in human corneal fibroblasts assessed as cell viability at 2 times MIC incubated for 4 hrs by luminescent cell viability assay relative to control; design: species or system Corneal fibroblast; settings: read-out: Activity; method in brief: as §3
# [15] = Cytotoxicity in human corneal fibroblasts assessed as cell viability at 4 times MIC incubated for 4 hrs by luminescent cell viability assay relative to control; design: species or system Corneal fibroblast; settings: read-out: Activity; method in brief: as §3
# [16] = Cytotoxicity in human corneal fibroblasts at 0.5 times MIC incubated for 4 hrs by LDH release assay relative to control; settings: corneal fibroblast
# [17] = Cytotoxicity in human corneal fibroblasts at MIC incubated for 4 hrs by LDH release assay relative to control; settings: corneal fibroblast
# [18] = Cytotoxicity in human corneal fibroblasts at 2 times MIC incubated for 4 hrs by LDH release assay relative to control; settings: corneal fibroblast
# [19] = Cytotoxicity in human corneal fibroblasts at 4 times MIC incubated for 4 hrs by LDH release assay relative to control; settings: corneal fibroblast
# Staphylococcus aureus [20] = experiment: Bactericidal activity against clinical isolates of Staphylococcus aureus DM4001 at 4 times MIC measured over 30 mins by time kill kinetic study; type: functional; method in brief: as §2
# Staphylococcus aureus [21] = experiment: Bactericidal activity against clinical isolates of Staphylococcus aureus DM4001 at 2 times MIC measured over 300 mins by time kill kinetic study; type: functional; method in brief: as §2
smiles,measurement,setting,value
CCN(CC)CCCCOc1cc2oc3cc(OCCCCN(CC)CC)c(OC)c(CCC(C)C)c3c(=O)c2c(O)c1CCC(C)C,MIC,Staphylococcus aureus [1],3.12 µg/mL
same,MIC,Staphylococcus aureus [2],12.5 µg/mL
same,MIC,Staphylococcus aureus [3],25 µg/mL
same,MIC,Bacillus cereus,25 µg/mL
same,HC50 at 1 h,[4],48.6 µg/mL
same,Selectivity ratio,[5],15.6
same,Activity,[6],58.6%
same,Activity,[7],20.1%
COc1c(OCCCCN)cc2oc3cc(OCCCCN)c(CC=C(C)C)c(O)c3c(=O)c2c1CC=C(C)C,MIC,Staphylococcus aureus [1],1.56 µg/mL
same,MIC,Staphylococcus aureus [2],3.12 µg/mL
same,MIC,Staphylococcus aureus [3],1.56 µg/mL
same,MIC,Bacillus cereus,3.12 µg/mL
same,HC50 at 1 h,[4],80.2 µg/mL
same,Selectivity ratio,[5],51.4
same,Activity,Staphylococcus aureus [8],1497 cps
same,Activity,Staphylococcus aureus [9],210 nM
same,LCK,Staphylococcus aureus [10],3
same,LCK,Staphylococcus aureus [11],3
same,"viability at 4 h, 0.5 times MIC",[12],98.5%
same,"viability at 4 h, 1 times MIC",[13],91.7%
same,"viability at 4 h, 2 times MIC",[14],90.7%
same,"viability at 4 h, 4 times MIC",[15],90.3%
same,Activity,[16],-0.7%
same,Activity,[17],-1%
same,Activity,[18],-0.5%
same,Activity,[19],0.9%
same,Activity,Staphylococcus aureus [20],99.9%
same,Activity,Staphylococcus aureus [21],99.9%
